Measurements published in paper PMC6172068 (Cancer Science, 2018).
Marks after values point to notes of the source that are not given here.

Experiment: Safety and tolerability
Format: in vivo, Japanese patients
In short: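 In this open-label study, once-daily oral dosing escalated 20–300 mg/d by Bayesian continual reassessment. DLTs were judged from Cycles 0 and 1, and MTD/RD came from the posterior mean DLT rate plus investigator assessment. Treatment-emergent AEs were graded by NCI-CTCAE v4.0 for seriousness, duration and relatedness. The safety analysis set comprised all patients given ≥1 dose.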

CCc1nc(C(N)=O)c(Nc2ccc(N3CCC(N4CCN(C)CC4)CC3)c(OC)c2)nc1NC1CCOCC1 [gilteritinib]
AEs leading to discontinuation of the study drug (20 mg (n = 1)): 0 n (%)
Any AE (20 mg (n = 1)): 1 (100%) n (%)
Deaths (20 mg (n = 1)): 0 n (%)
Drug-related AE (20 mg (n = 1)): 1 (100%) n (%)
Drug-related AEs leading to discontinuation of the study drug (20 mg (n = 1)): 0 n (%)
Drug-related grade ≥3 AEs (20 mg (n = 1)): 0 n (%)
Drug-related serious AEs (20 mg (n = 1)): 0 n (%)
Grade ≥3 AEs (20 mg (n = 1)): 1 (100%) n (%)
Serious AE: Acute cholangitis (20 mg (n = 1)): 0 n (%)
Serious AE: Bronchopneumonia (20 mg (n = 1)): 0 n (%)
Serious AE: Bronchopulmonary aspergillosis (20 mg (n = 1)): 0 n (%)
Serious AE: Cardiomyopathy (20 mg (n = 1)): 0 n (%)
Serious AE: Device-related infection (20 mg (n = 1)): 0 n (%)
Serious AE: Edema (20 mg (n = 1)): 0 n (%)
Serious AE: Febrile neutropenia (20 mg (n = 1)): 0 n (%)
Serious AE: Increased level of fibrin degradation products (20 mg (n = 1)): 0 n (%)
Serious AE: Pneumonia (20 mg (n = 1)): 0 n (%)
Serious AE: Sepsis (20 mg (n = 1)): 0 n (%)
Serious AE: Subdural hematoma (20 mg (n = 1)): 0 n (%)
Serious AEs (20 mg (n = 1)): 0 n (%)
AEs leading to discontinuation of the study drug (40 mg (n = 4)): 1 (25%) n (%)
Any AE (40 mg (n = 4)): 4 (100%) n (%)
Deaths (40 mg (n = 4)): 0 n (%)
Drug-related AE (40 mg (n = 4)): 3 (75%) n (%)
Drug-related AEs leading to discontinuation of the study drug (40 mg (n = 4)): 1 (25%) n (%)
Drug-related grade ≥3 AEs (40 mg (n = 4)): 1 (25%) n (%)
Drug-related serious AEs (40 mg (n = 4)): 1 (25%) n (%)
Grade ≥3 AEs (40 mg (n = 4)): 2 (50%) n (%)
Serious AE: Acute cholangitis (40 mg (n = 4)): 0 n (%)
Serious AE: Bronchopneumonia (40 mg (n = 4)): 0 n (%)
Serious AE: Bronchopulmonary aspergillosis (40 mg (n = 4)): 0 n (%)
Serious AE: Cardiomyopathy (40 mg (n = 4)): 0 n (%)
Serious AE: Device-related infection (40 mg (n = 4)): 1 (25%) n (%)
Serious AE: Edema (40 mg (n = 4)): 1 (25%) n (%)
Serious AE: Febrile neutropenia (40 mg (n = 4)): 0 n (%)
Serious AE: Increased level of fibrin degradation products (40 mg (n = 4)): 0 n (%)
Serious AE: Pneumonia (40 mg (n = 4)): 1 (25%) n (%)
Serious AE: Sepsis (40 mg (n = 4)): 0 n (%)
Serious AE: Subdural hematoma (40 mg (n = 4)): 0 n (%)
Serious AEs (40 mg (n = 4)): 1 (25%) n (%)
AE resulting in permanent discontinuation: pneumonia (40 mg/d): 1 n
AEs leading to discontinuation of the study drug (80 mg (n = 4)): 1 (25%) n (%)
Any AE (80 mg (n = 4)): 4 (100%) n (%)
Drug-related AE (80 mg (n = 4)): 3 (75%) n (%)
Drug-related AEs leading to discontinuation of the study drug (80 mg (n = 4)): 1 (25%) n (%)
Drug-related grade ≥3 AEs (80 mg (n = 4)): 1 (25%) n (%)
Drug-related serious AEs (80 mg (n = 4)): 1 (25%) n (%)
Grade ≥3 AEs (80 mg (n = 4)): 2 (50%) n (%)
Serious AE: Acute cholangitis (80 mg (n = 4)): 1 (25%) n (%)
Serious AE: Bronchopneumonia (80 mg (n = 4)): 1 (25%) n (%)
Serious AE: Bronchopulmonary aspergillosis (80 mg (n = 4)): 0 n (%)
Serious AE: Cardiomyopathy (80 mg (n = 4)): 0 n (%)
Serious AE: Device-related infection (80 mg (n = 4)): 0 n (%)
Serious AE: Edema (80 mg (n = 4)): 0 n (%)
Serious AE: Febrile neutropenia (80 mg (n = 4)): 0 n (%)
Serious AE: Increased level of fibrin degradation products (80 mg (n = 4)): 0 n (%)
Serious AE: Pneumonia (80 mg (n = 4)): 0 n (%)
Serious AE: Sepsis (80 mg (n = 4)): 1 (25%) n (%)
Serious AE: Subdural hematoma (80 mg (n = 4)): 1 (25%) n (%)
Serious AEs (80 mg (n = 4)): 1 (25%) n (%)
Deaths (80 mg (n = 4), cause of death considered related to the study drug): 1 (25%) ^a n (%)
AE resulting in permanent discontinuation: subdural hematoma (80 mg/d): 1 n
AEs leading to discontinuation of the study drug (120 mg (n = 4)): 0 n (%)
Any AE (120 mg (n = 4)): 4 (100%) n (%)
Deaths (120 mg (n = 4)): 0 n (%)
Drug-related AE (120 mg (n = 4)): 4 (100%) n (%)
Drug-related AEs leading to discontinuation of the study drug (120 mg (n = 4)): 0 n (%)
Drug-related grade ≥3 AEs (120 mg (n = 4)): 1 (25%) n (%)
Drug-related serious AEs (120 mg (n = 4)): 0 n (%)
Grade ≥3 AEs (120 mg (n = 4)): 2 (50%) n (%)
Serious AE: Acute cholangitis (120 mg (n = 4)): 0 n (%)
Serious AE: Bronchopneumonia (120 mg (n = 4)): 0 n (%)
Serious AE: Bronchopulmonary aspergillosis (120 mg (n = 4)): 0 n (%)
Serious AE: Cardiomyopathy (120 mg (n = 4)): 0 n (%)
Serious AE: Device-related infection (120 mg (n = 4)): 0 n (%)
Serious AE: Edema (120 mg (n = 4)): 0 n (%)
Serious AE: Febrile neutropenia (120 mg (n = 4)): 0 n (%)
Serious AE: Increased level of fibrin degradation products (120 mg (n = 4)): 0 n (%)
Serious AE: Pneumonia (120 mg (n = 4)): 0 n (%)
Serious AE: Sepsis (120 mg (n = 4)): 0 n (%)
Serious AE: Subdural hematoma (120 mg (n = 4)): 0 n (%)
Serious AEs (120 mg (n = 4)): 0 n (%)
DLT: grade 3 tumor lysis syndrome (120 mg/d): 1 n
AEs leading to discontinuation of the study drug (200 mg (n = 9)): 2 (22.2%) n (%)
Any AE (200 mg (n = 9)): 9 (100%) n (%)
Deaths (200 mg (n = 9)): 0 n (%)
Drug-related AE (200 mg (n = 9)): 9 (100%) n (%)
Drug-related AEs leading to discontinuation of the study drug (200 mg (n = 9)): 1 (11.1%) n (%)
Drug-related grade ≥3 AEs (200 mg (n = 9)): 4 (44.4%) n (%)
Drug-related serious AEs (200 mg (n = 9)): 2 (22.2%) n (%)
Grade ≥3 AEs (200 mg (n = 9)): 7 (77.8%) n (%)
Serious AE: Acute cholangitis (200 mg (n = 9)): 0 n (%)
Serious AE: Bronchopneumonia (200 mg (n = 9)): 0 n (%)
Serious AE: Bronchopulmonary aspergillosis (200 mg (n = 9)): 1 (11.1%) n (%)
Serious AE: Cardiomyopathy (200 mg (n = 9)): 1 (11.1%) n (%)
Serious AE: Device-related infection (200 mg (n = 9)): 0 n (%)
Serious AE: Edema (200 mg (n = 9)): 0 n (%)
Serious AE: Febrile neutropenia (200 mg (n = 9)): 1 (11.1%) n (%)
Serious AE: Increased level of fibrin degradation products (200 mg (n = 9)): 1 (11.1%) n (%)
Serious AE: Pneumonia (200 mg (n = 9)): 0 n (%)
Serious AE: Sepsis (200 mg (n = 9)): 0 n (%)
Serious AE: Subdural hematoma (200 mg (n = 9)): 1 (11.1%) n (%)
Serious AEs (200 mg (n = 9)): 5 (55.6%) n (%)
AE resulting in permanent discontinuation: elevated blood creatine phosphokinase (200 mg/d): 1 n
AE resulting in permanent discontinuation: delirium (200 mg/d, not considered drug-related): 1 n
AEs leading to discontinuation of the study drug (300 mg (n = 2)): 2 (100%) n (%)
Any AE (300 mg (n = 2)): 2 (100%) n (%)
Deaths (300 mg (n = 2)): 0 n (%)
Drug-related AE (300 mg (n = 2)): 2 (100%) n (%)
Drug-related AEs leading to discontinuation of the study drug (300 mg (n = 2)): 2 (100%) n (%)
Drug-related grade ≥3 AEs (300 mg (n = 2)): 2 (100%) n (%)
Drug-related serious AEs (300 mg (n = 2)): 0 n (%)
Grade ≥3 AEs (300 mg (n = 2)): 2 (100%) n (%)
Serious AE: Acute cholangitis (300 mg (n = 2)): 0 n (%)
Serious AE: Bronchopneumonia (300 mg (n = 2)): 0 n (%)
Serious AE: Bronchopulmonary aspergillosis (300 mg (n = 2)): 0 n (%)
Serious AE: Cardiomyopathy (300 mg (n = 2)): 0 n (%)
Serious AE: Device-related infection (300 mg (n = 2)): 0 n (%)
Serious AE: Edema (300 mg (n = 2)): 0 n (%)
Serious AE: Febrile neutropenia (300 mg (n = 2)): 0 n (%)
Serious AE: Increased level of fibrin degradation products (300 mg (n = 2)): 0 n (%)
Serious AE: Pneumonia (300 mg (n = 2)): 0 n (%)
Serious AE: Sepsis (300 mg (n = 2)): 0 n (%)
Serious AE: Subdural hematoma (300 mg (n = 2)): 0 n (%)
Serious AEs (300 mg (n = 2)): 0 n (%)
AE resulting in permanent discontinuation: elevated lactate dehydrogenase (300 mg/d): 1 n
AE resulting in permanent discontinuation: pneumonia (300 mg/d): 1 n
DLTs: grade 3 elevated blood lactate dehydrogenase, amylase, blood creatine phosphokinase levels, and syncope (300 mg/d): 2 n
patients with a dose decrease (2 patients): 8.3%
patients with dose interruptions (7 patients): 29.2%
Anemia (Grade 1-2, N = 24): 0 n (%)
Bone pain (Grade 1-2, N = 24): 1 (4.2%) n (%)
Constipation (Grade 1-2, N = 24): 4 (16.7%) n (%)
Corneal erosion (Grade 1-2, N = 24): 4 (16.7%) n (%)
Cough (Grade 1-2, N = 24): 3 (12.5%) n (%)
Diarrhea (Grade 1-2, N = 24): 6 (25%) n (%)
Disseminated intravascular coagulation (Grade 1-2, N = 24): 1 (4.2%) n (%)
Dysesthesia (Grade 1-2, N = 24): 2 (8.3%) n (%)
Dysgeusia (Grade 1-2, N = 24): 2 (8.3%) n (%)
ECG prolonged QT interval (Grade 1-2, N = 24): 1 (4.2%) n (%)
Elevated ALT (Grade 1-2, N = 24): 2 (8.3%) n (%)
Elevated AST (Grade 1-2, N = 24): 2 (8.3%) n (%)
Elevated blood creatine phosphokinase (Grade 1-2, N = 24): 6 (25%) n (%)
Elevated blood lactate dehydrogenase (Grade 1-2, N = 24): 7 (29.2%) n (%)
Elevated liver enzymes (ALT, AST, and alkaline phosphatase) (Grade 1-2, N = 24): 9 (37.5%) n (%)
Epistaxis (Grade 1-2, N = 24): 2 (8.3%) n (%)
Febrile neutropenia (Grade 1-2, N = 24): 2 (8.3%) n (%)
Headache (Grade 1-2, N = 24): 4 (16.7%) n (%)
Hematoma (Grade 1-2, N = 24): 2 (8.3%) n (%)
Hypertension (Grade 1-2, N = 24): 5 (20.8%) n (%)
Hypokalemia (Grade 1-2, N = 24): 2 (8.3%) n (%)
Hypotension (Grade 1-2, N = 24): 2 (8.3%) n (%)
Hypoxia (Grade 1-2, N = 24): 2 (8.3%) n (%)
Increased amylase (Grade 1-2, N = 24): 1 (4.2%) n (%)
Insomnia (Grade 1-2, N = 24): 2 (8.3%) n (%)
Lung infection (Grade 1-2, N = 24): 1 (4.2%) n (%)
Nausea (Grade 1-2, N = 24): 4 (16.7%) n (%)
Pleural effusion (Grade 1-2, N = 24): 3 (12.5%) n (%)
Pneumonia (Grade 1-2, N = 24): 1 (4.2%) n (%)
Pyrexia (Grade 1-2, N = 24): 7 (29.2%) n (%)
Rash (Grade 1-2, N = 24): 3 (12.5%) n (%)
Renal impairment (Grade 1-2, N = 24): 5 (20.8%) n (%)
Sepsis (Grade 1-2, N = 24): 1 (4.2%) n (%)
Somnolence (Grade 1-2, N = 24): 3 (12.5%) n (%)
